Results taken from ChEMBL document CHEMBL1134236, “Anti-MRSA cephems. Part 1: C-3 substituted thiopyridinium derivatives” (Bioorg Med Chem Lett, 2001).
≈ marks a conversion by molar mass, not a printed value.

tested on: Staphylococcus aureus; test: Minimum inhibitory concentration against methicillin-resistant Staphylococcus aureus (MRSA) A27223 in the presence of 50% calf serum.; type: functional; settings: not given
Summary of the method: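 NCCLS broth MIC in Mueller-Hinton broth with 2% NaCl plus 50% calf serum. Inoculum about 5×10⁵ CFU/mL, incubated at 35 °C for 24 h. Read as the lowest concentration with no visible growth.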

SMILES | MIC [µg/mL]
C=CCCc1cc(SCC2=C(C(=O)[O-])N3C(=O)[C@@H](NC(=O)CSc4cc(Cl)ccc4Cl)[C@H]3SC2)cc(C)[n+]1CC[C@@H](O)C(=O)O | 8
CCCC[n+]1c(C)cc(SCC2=C(C(=O)[O-])N3C(=O)[C@@H](NC(=O)CSc4cc(Cl)ccc4Cl)[C@H]3SC2)cc1CCC(=O)O | 8
Cc1cc(SCC2=C(C(=O)[O-])N3C(=O)[C@@H](NC(=O)CSc4cc(Cl)ccc4Cl)[C@H]3SC2)cc(CCC(=O)O)[n+]1C[C@@H](O)[C@H](O)[C@@H](O)C(O)O | 16

tested on: Staphylococcus aureus; test: Minimum inhibitory concentration against methicillin-resistant Staphylococcus aureus (MRSA) A27223; type: functional; settings: not given
Summary of the method: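 Broth microdilution per NCCLS in Mueller-Hinton broth with 2% NaCl. Inoculum about 5×10⁵ CFU/mL, incubated at 35 °C for 24 h. MIC is the lowest drug concentration that inhibits all visible growth.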

SMILES | MIC [µg/mL]
C=CCCc1cc(SCC2=C(C(=O)[O-])N3C(=O)[C@@H](NC(=O)CSc4cc(Cl)ccc4Cl)[C@H]3SC2)cc(C)[n+]1CC[C@@H](O)C(=O)O | 4 (≈ 5.61 µM)
CCCC[n+]1c(C)cc(SCC2=C(C(=O)[O-])N3C(=O)[C@@H](NC(=O)CSc4cc(Cl)ccc4Cl)[C@H]3SC2)cc1CCC(=O)O | 4 (≈ 5.84 µM)
Cc1cc(SCC2=C(C(=O)[O-])N3C(=O)[C@@H](NC(=O)CSc4cc(Cl)ccc4Cl)[C@H]3SC2)cc(CCC(=O)O)[n+]1C[C@@H](O)[C@H](O)[C@@H](O)C(O)O | 8 (≈ 10.3 µM)

tested on: Staphylococcus aureus; test: Dose required for protective activity against methicillin-resistant Staphylococcus aureus (MRSA) A27223 in mouse following i.m. administration.; settings: im, read-out: PD50

SMILES | ED50 [mg/kg]
C=CCCc1cc(SCC2=C(C(=O)[O-])N3C(=O)[C@@H](NC(=O)CSc4cc(Cl)ccc4Cl)[C@H]3SC2)cc(C)[n+]1CC[C@@H](O)C(=O)O | 19.2
CCCC[n+]1c(C)cc(SCC2=C(C(=O)[O-])N3C(=O)[C@@H](NC(=O)CSc4cc(Cl)ccc4Cl)[C@H]3SC2)cc1CCC(=O)O | > 23
Cc1cc(SCC2=C(C(=O)[O-])N3C(=O)[C@@H](NC(=O)CSc4cc(Cl)ccc4Cl)[C@H]3SC2)cc(CCC(=O)O)[n+]1C[C@@H](O)[C@H](O)[C@@H](O)C(O)O | > 20
